Data taken from ChEMBL document CHEMBL1125658, “Synthesis and properties of some peptide analogues of actinomycin D” (1991).
Converted amounts (≈) assume the structure as drawn. Starred links: 1 amine or outer side, 2 acyl side, 3 side chain; linkers in the order of their positions; H or OH if unused. Positions of bridges follow the written chain, without caps; N, C: chain ends. Non-standard residues stand in square brackets, D forms with d. Residues, ends and D or L forms follow the SMILES beside them. Chains are numbered I, II in the order given. Actinocin(1to9) = Cc1c2oc3c(C)ccc(C(=O)[*:2])c3nc-2c(C(=O)[*:1])c(N)c1=O; NMeV = CN[C@H](C(=O)O)C(C)C; Sar = CNCC(=O)O

Assays:
Assay type in all cases: functional
Bacillus subtilis = assay: Compound was tested for its antibacterial activity against Bacillus subtilis
Method in brief: (§1)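 Overnight culture in trypticase soy broth at 37 °C, 0.1 mL subcultured into 50 mL fresh TSB and grown 8 h. Then 0.1 mL of the rapidly growing culture was diluted into a further 50 mL TSB. 0.1 mL of this dilution inoculated into 2 mL TSB per tube for MIC determination.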

Staphylococcus aureus = assay: Compound was tested for its antibacterial activity against Staphylococcus aureus; method in brief: as §1
Mus musculus = assay: Compound was tested in vivo for its antitumor activity against B16 melanocarcinoma in mice by determining its median survival time at dose of 0.256 mg/Kg

SMILES	MIC (Bacillus subtilis)	MIC (Staphylococcus aureus)	T/C (Mus musculus)
Cc1c2oc3c(C)ccc(C(=O)N[C@@H]4C(=O)N[C@H](C(C)C)C(=O)N5CCC[C@H]5C(=O)N(C)CC(=O)N(C)[C@@H](CC(C)C)C(=O)O[C@@H]4C)c3nc-2c(C(=O)N[C@@H]2C(=O)N[C@H](C(C)C)C(=O)N3CCC[C@H]3C(=O)N(C)CC(=O)N(C)[C@@H](CC(C)C)C(=O)O[C@@H]2C)c(N)c1=O	0.2 µg/mL (≈ 0.156 µM)	0.5 µg/mL (≈ 0.39 µM)	
Cc1c2oc3c(C)ccc(C(=O)N[C@@H]4C(=O)N[C@H](C(C)C)C(=O)N5CCC[C@H]5C(=O)N(C)CC(=O)N(C)[C@@H](C(C)C)C(=O)O[C@@H]4C)c3nc-2c(C(=O)N[C@@H]2C(=O)N[C@H](C(C)C)C(=O)N3CCC[C@H]3C(=O)N(C)CC(=O)N(C)[C@@H](C(C)C)C(=O)O[C@@H]2C)c(N)c1=O [DACTINOMYCIN] (I: T[dV]P[Sar][NMeV] / II: T[dV]P[Sar][NMeV]; ester I:1-I:C, II:1-II:C; linker I:N-II:N via Actinocin(1to9))	0.09 µg/mL (≈ 0.0717 µM)	0.25 µg/mL (≈ 0.199 µM)	165
